We go through six compounds from ChEMBL document CHEMBL1151954, “Photinides A-F, cytotoxic benzofuranone-derived gamma-lactones from the plant endophytic fungus Pestalotiopsis photiniae” (2009).

One experiment has as its system MDA-MB-231. Nature of the experiment: Cytotoxicity against human MDA-MB-231 cells at 10 ug/ml after 4 hrs by MTT assay. Type of experiment: functional. The gist of the method: (§1)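 MTT assay in 96-well plates, 10^4 cells per well, attached overnight. Cells were exposed to compound diluted in medium from 10 mg/mL DMSO stocks (vehicle control 0.2% DMSO) at 37 °C, 5% CO2, for 4 h, then changed to fresh DMEM. MTT (0.5 mg/mL) was added for 3 h at 37 °C in the dark. Formazan was dissolved in DMSO and read at 540 nm; results given as inhibitory rate.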
(In general: Tetrazolium dyes change colour on reduction, which living cells bring about.)

The next experiment has as its system HeLa. Nature of the experiment: Cytotoxicity against human HeLa cells at 10 ug/ml after 4 hrs by MTT assay. Type of experiment: functional, cell-based. An outline of the steps:
as §1

The structures appear in SMILES notation. Calls of active or inactive are those of the source. The calls are words filed in the database; no cut-off is given here.

Compound `COc1cccc2c1C(=O)[C@]1(O2)O[C@@]1(CO)[C@@H]1OC(=O)C[C@H]1C` gave an Activity in the experiment with MDA-MB-231 of 24.6%. For the same compound, the outcome with HeLa was inactive.

`COc1cccc2c1C(=O)[C@@]1(O2)O[C@]1(CO)[C@@H]1OC(=O)C[C@H]1C`: the result in the experiment on MDA-MB-231 was Active. Moreover, the outcome in the experiment on HeLa was inactive.

With `COc1cccc2c1C(=O)/C(=C(\CO)[C@@H]1OC(=O)C[C@H]1C)O2` [PHOTINIDE A], the Activity in the experiment on MDA-MB-231 is given as 24.4%. Further, the result in the experiment on HeLa was inactive.

In the case of `COc1cccc2c1C(=O)/C(=C(/CO)[C@@H]1OC(=O)C[C@H]1C)O2` [PHOTINIDE B], in the experiment on MDA-MB-231, the Activity turned out to be 24.2%. Also, the result in the experiment on HeLa was inactive.

Consider `C[C@@H]1CC(=O)O[C@H]1/C(CO)=C1\Oc2cccc(O)c2C1=O` [PHOTINIDE C], for which the Activity in the experiment with MDA-MB-231 is recorded as 23.1%. Also, the outcome in the experiment with HeLa was inactive.

As to `C[C@@H]1CC(=O)O[C@H]1/C(CO)=C1/Oc2cccc(O)c2C1=O` [PHOTINIDE D], the Activity in the experiment with MDA-MB-231 came to 24.4%. Further, the result in the experiment on HeLa was inactive.
